Converted amounts (≈) assume the structure as drawn.
What was measured:
MCF7 [1] = assay: Effect on CAT level in human MCF7 cells assessed per mg protein at 5 ug/ml after 24 hrs (reference value: 7.90+/- 0.67 U/mg of protein); assay type: functional
MCF7 [2] = assay: Decrease in glutathione level in human MCF7 cells; assay type: functional, cell-based
MCF7 [3] = assay: Effect on glutathione level in human MCF7 cells assessed per mg protein at 10 ug/ml by Ellman method after 24 hrs (reference value: 39.82 +/- 4.20 nmol/mg of protein); assay type: functional
MCF7 [4] = assay: Effect on RNA level in human MCF7 cells assessed per 10 '6 cells at 2 ug/ml after 24 hrs (reference value: 11.50 +/- 0.70 ug/10^6 cells); assay type: functional
Method in brief: (§1)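 After 24 h exposure of MCF-7 cells to compound at 2, 5, 10 or 20 µg/ml at 37 °C, nucleic acids were precipitated from cell homogenates. DNA was extracted and assayed by the Zhou et al. method, and RNA by a kit-derived procedure. Results given per 10⁶ cells as means ± S.E. of four experiments versus untreated control.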

MCF7 [5] = assay: Effect on hydrogen peroxide level in human MCF7 cells assessed per mg protein at 2 ug/ml by Wolf's method after 24 hrs (reference value: 12.50 +/- 1.54 nmol/mg of protein); assay type: functional
MCF7 [6] = assay: Effect on DNA level in human MCF7 cells assessed per 10 '6 cells at 5 ug/ml after 24 hrs (reference value: 6.80 +/- 0.70 ug/10^6 cells); assay type: functional; method in brief: as §1
MCF7 [7] = assay: Effect on hydrogen peroxide level in human MCF7 cells assessed per mg protein at 10 ug/ml by Wolf's method after 24 hrs (reference value: 12.50 +/- 1.54 nmol/mg of protein); assay type: functional
MCF7 [8] = assay: Effect on CAT level in human MCF7 cells assessed per mg protein at 10 ug/ml after 24 hrs (reference value: 7.90+/- 0.67 U/mg of protein); assay type: functional
MCF7 [9] = assay: Effect on SOD level in human MCF7 cells assessed per mg protein at 20 ug/ml after 24 hrs (reference value: 27.61+/- 3.72 U/mg of protein); assay type: functional
MCF7 [10] = assay: Increase in hydrogen peroxide level in human MCF7 cells; assay type: functional, cell-based
MCF7 [11] = assay: Effect on RNA level in human MCF7 cells assessed per 10 '6 cells at 10 ug/ml after 24 hrs (reference value: 11.50 +/- 0.70 ug/10^6 cells); assay type: functional; method in brief: as §1
MCF7 [12] = assay: Effect on SOD level in human MCF7 cells assessed per mg protein at 2 ug/ml after 24 hrs (reference value: 27.61+/- 3.72 U/mg of protein); assay type: functional
MCF7 [13] = assay: Decrease in CAT level in human MCF7 cells; assay type: functional, cell-based
MCF7 [14] = assay: Effect on glutathione level in human MCF7 cells assessed per mg protein at 5 ug/ml by Ellman method after 24 hrs (reference value: 39.82 +/- 4.20 nmol/mg of protein); assay type: functional
MCF7 [15] = assay: Effect on hydrogen peroxide level in human MCF7 cells assessed per mg protein at 20 ug/ml by Wolf's method after 24 hrs (reference value: 12.50 +/- 1.54 nmol/mg of protein); assay type: functional
MCF7 [16] = assay: Effect on RNA level in human MCF7 cells assessed per 10 '6 cells at 5 ug/ml after 24 hrs (reference value: 11.50 +/- 0.70 ug/10^6 cells); assay type: functional; method in brief: as §1
MCF7 [17] = assay: Effect on glutathione level in human MCF7 cells assessed per mg protein at 2 ug/ml by Ellman method after 24 hrs (reference value: 39.82 +/- 4.20 nmol/mg of protein); assay type: functional
MCF7 [18] = assay: Effect on DNA level in human MCF7 cells assessed per 10 '6 cells at 10 ug/ml after 24 hrs (reference value: 6.80 +/- 0.70 ug/10^6 cells); assay type: functional; method in brief: as §1
MCF7 [19] = assay: Increase in SOD level in human MCF7 cells; assay type: functional, cell-based
MCF7 [20] = assay: Decrease in glutathione peroxidase level in human MCF7 cells; assay type: functional, cell-based
MCF7 [21] = assay: Effect on DNA level in human MCF7 cells assessed per 10 '6 cells at 2 ug/ml after 24 hrs (reference value: 6.80 +/- 0.70 ug/10^6 cells); assay type: functional; method in brief: as §1
MCF7 [22] = assay: Effect on glutathione peroxidase level in human MCF7 cells assessed per mg protein at 10 ug/ml after 24 hrs (reference value: 11.20 +/- 1.36 U/mg of protein); assay type: functional
MCF7 [23] = assay: Effect on CAT level in human MCF7 cells assessed per mg protein at 20 ug/ml after 24 hrs (reference value: 7.90+/- 0.67 U/mg of protein); assay type: functional
MCF7 [24] = assay: Effect on glutathione peroxidase level in human MCF7 cells assessed per mg protein at 5 ug/ml after 24 hrs (reference value: 11.20 +/- 1.36 U/mg of protein); assay type: functional
MCF7 [25] = assay: Effect on DNA level in human MCF7 cells assessed per 10 '6 cells at 20 ug/ml after 24 hrs (reference value: 6.80 +/- 0.70 ug/10^6 cells); assay type: functional; method in brief: as §1
MCF7 [26] = assay: Effect on SOD level in human MCF7 cells assessed per mg protein at 10 ug/ml after 24 hrs (reference value: 27.61+/- 3.72 U/mg of protein); assay type: functional
MCF7 [27] = assay: Effect on RNA level in human MCF7 cells assessed per 10 '6 cells at 20 ug/ml after 24 hrs (reference value: 11.50 +/- 0.70 ug/10^6 cells); assay type: functional; method in brief: as §1
MCF7 [28] = assay: Antiproliferative activity against human MCF7 cells after 24 hrs by MTT assay; assay type: functional, cell-based; conditions: for IC50: MCF7, 24 h
Method in brief: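 MCF-7 cells (DMEM, 10% heat-inactivated FCS, penicillin/streptomycin, 37 °C, 5% CO2) plated at 0.65 × 10⁵ cells/well and given 24 h to attach. Exposed to compound or cisplatin at 2, 5, 10 or 20 µg/ml for 24 h at 37 °C. MTT added for 4 h, formazan dissolved in DMSO, absorbance read at 570 nm. Viability taken relative to untreated cells and IC50 derived.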

MCF7 [29] = assay: Effect on glutathione peroxidase level in human MCF7 cells assessed per mg protein at 20 ug/ml after 24 hrs (reference value: 11.20 +/- 1.36 U/mg of protein); assay type: functional
MCF7 [30] = assay: Effect on CAT level in human MCF7 cells assessed per mg protein at 2 ug/ml after 24 hrs (reference value: 7.90+/- 0.67 U/mg of protein); assay type: functional
MCF7 [31] = assay: Decrease in RNA level in human MCF7 cells assessed per 10 '6 cells after 24 hrs relative to control; assay type: functional, cell-based; method in brief: as §1
MCF7 [32] = assay: Effect on glutathione level in human MCF7 cells assessed per mg protein at 20 ug/ml by Ellman method after 24 hrs (reference value: 39.82 +/- 4.20 nmol/mg of protein); assay type: functional
MCF7 [33] = assay: Effect on hydrogen peroxide level in human MCF7 cells assessed per mg protein at 5 ug/ml by Wolf's method after 24 hrs (reference value: 12.50 +/- 1.54 nmol/mg of protein); assay type: functional
MCF7 [34] = assay: Effect on glutathione peroxidase level in human MCF7 cells assessed per mg protein at 2 ug/ml after 24 hrs (reference value: 11.20 +/- 1.36 U/mg of protein); assay type: functional
MCF7 [35] = assay: Effect on SOD level in human MCF7 cells assessed per mg protein at 5 ug/ml after 24 hrs (reference value: 27.61+/- 3.72 U/mg of protein); assay type: functional
MCF7 [36] = assay: Decrease in DNA level in human MCF7 cells assessed per 10 '6 cells after 24 hrs relative to control; assay type: functional, cell-based; method in brief: as §1

| Structure (SMILES) | Activity (MCF7 [1]) | Activity (MCF7 [2]) | Activity (MCF7 [3]) | Activity (MCF7 [4]) | Activity (MCF7 [5]) | Activity (MCF7 [6]) | Activity (MCF7 [7]) | Activity (MCF7 [8]) | Activity (MCF7 [9]) | Activity (MCF7 [10]) | Activity (MCF7 [11]) | Activity (MCF7 [12]) | Activity (MCF7 [13]) | Activity (MCF7 [14]) | Activity (MCF7 [15]) | Activity (MCF7 [16]) | Activity (MCF7 [17]) | Activity (MCF7 [18]) | Activity (MCF7 [19]) | Activity (MCF7 [20]) | also measured |
| --- | --- | --- | --- | --- | --- | --- | --- | --- | --- | --- | --- | --- | --- | --- | --- | --- | --- | --- | --- | --- | --- |
| Cc1nc(-n2ncc3c(=O)[nH]cnc32)c2c3c(sc2n1)CCc1ccccc1-3 | 3.6 U/mg protein | Dose-dependent effect | 17.7 nmol | 7.6 µg/10^6 cells | 32 nmol | 3.8 µg/10^6 cells | 52 nmol | 2.8 U/mg protein | 290 U/mg protein | Dose-dependent effect | 5.81 µg/10^6 cells | 95.6 U/mg protein | Dose-dependent effect | 18.66 nmol | 60.3 nmol | 6.4 µg/10^6 cells | 27.9 nmol | 3 µg/10^6 cells | Dose-dependent effect | Dose-dependent effect | Activity (MCF7 [21]): 4.2 µg/10^6 cells; Activity (MCF7 [22]): 3.11 U/mg protein; Activity (MCF7 [23]): 2.3 U/mg protein; Activity (MCF7 [24]): 5.5 U/mg protein; Activity (MCF7 [25]): 2.7 µg/10^6 cells; Activity (MCF7 [26]): 240 U/mg protein; Activity (MCF7 [27]): 5.25 µg/10^6 cells; Activity (MCF7 [28]): Dose-dependent effect; IC50 (MCF7 [28]): 4.4 µg/mL (≈ 11.4 µM); Activity (MCF7 [29]): 2.65 U/mg protein; Activity (MCF7 [30]): 4 U/mg protein; Activity (MCF7 [31]): Dose-dependent effect; Activity (MCF7 [32]): 16 nmol; Activity (MCF7 [33]): 40.6 nmol; Activity (MCF7 [34]): 6.9 U/mg protein; Activity (MCF7 [35]): 126 U/mg protein; Activity (MCF7 [36]): Dose-dependent effect |
| Cc1nc(-n2ncc3c(Cl)ncnc32)c2c3c(sc2n1)CCc1ccccc1-3 | 4.9 U/mg protein | Dose-dependent effect | 27.2 nmol | 8.75 µg/10^6 cells | 28.23 nmol | 4.46 µg/10^6 cells | 37.85 nmol | 4.2 U/mg protein | 201 U/mg protein | Dose-dependent effect | 6.7 µg/10^6 cells | 80.2 U/mg protein | Dose-dependent effect | 29.5 nmol | 52.33 nmol | 7.5 µg/10^6 cells | 35.8 nmol | 4 µg/10^6 cells | Dose-dependent effect | Dose-dependent effect | Activity (MCF7 [21]): 4.85 µg/10^6 cells; Activity (MCF7 [22]): 7 U/mg protein; Activity (MCF7 [23]): 3.65 U/mg protein; Activity (MCF7 [24]): 7.6 U/mg protein; Activity (MCF7 [25]): 3.85 µg/10^6 cells; Activity (MCF7 [26]): 160 U/mg protein; Activity (MCF7 [27]): 6.5 µg/10^6 cells; Activity (MCF7 [28]): Dose-dependent effect; IC50 (MCF7 [28]): 7 µg/mL (≈ 17.3 µM); Activity (MCF7 [29]): 6.7 U/mg protein; Activity (MCF7 [30]): 5.8 U/mg protein; Activity (MCF7 [31]): Dose-dependent effect; Activity (MCF7 [32]): 25 nmol; Activity (MCF7 [33]): 25.45 nmol; Activity (MCF7 [34]): 8 U/mg protein; Activity (MCF7 [35]): 90.6 U/mg protein; Activity (MCF7 [36]): Dose-dependent effect |
